Reference: ChEMBL document CHEMBL1140741, “Discovery of 4-aryl-4H-chromenes as a new series of apoptosis inducers using a cell- and caspase-based high throughput screening assay. 4. Structure-activity relationships of N-alkyl substituted pyrrole fused at the 7,8-positions” (J Med Chem, 2008)
The source made the active and inactive calls. The rule behind the calls is not given here.

Key:
[1] = tested on: HCT-116; assay: Induction of apoptosis in human HCT116 cells assessed as caspase activation after 24 hrs by HTS assay; type: functional, cell-based; details: HCT-116, 24 h
Outline: (§1)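 Proprietary cell- and caspase-based HTS assay in ATCC-sourced cells; EC50 values given as mean ± SEM of three or more experiments.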

[2] = tested on: T47D; assay: Growth inhibition of human T47D cells after 48 hrs; type: functional
Outline: (§2)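 Cells (ATCC-sourced) exposed to compound for 48 h at 37 °C; CellTiter-Glo reagent added, mixed by agitation, incubated 10–15 min at room temperature, luminescence read. GI50 taken as concentration giving 50% inhibition of cell growth.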

[3] = tested on: SNU-398; assay: Induction of apoptosis in human SNU398 cells assessed as caspase activation after 24 hrs by HTS assay; type: functional, cell-based; details: SNU-398, 24 h; outline: as §1
[4] = tested on: T47D; assay: Induction of apoptosis in human T47D cells assessed as caspase activation after 24 hrs by HTS assay; type: functional, cell-based; outline: as §1
[5] = Inhibition of tubulin polymerization
[6] = tested on: MCF7; assay: Cell cycle arrest in human MCF7 cells by accumulation at G2/M phase; type: functional, cell-based
[7] = tested on: HCT-116; assay: Growth inhibition of human HCT116 cells after 48 hrs; type: functional; details: HCT-116, 48 h; outline: as §2
[8] = tested on: SNU-398; assay: Growth inhibition of human SNU398 cells after 48 hrs; type: functional; details: SNU-398, 48 h; outline: as §2

Row | EC50 [1] | GI50 [2] | EC50 [3] | EC50 [4] | IC50 [5] | GI50 [7] | GI50 [8] | Compound | Activity [6]
1 | 44 nM | 7 nM | 38 nM | 43 nM |  |  |  | CC[C@]1(O)C[C@@H]2CN(CCc3c([nH]c4ccccc34)[C@@](C(=O)OC)(c3cc4c(cc3OC)N(C)[C@H]3[C@@](O)(C(=O)OC)[C@H](OC(C)=O)[C@]5(CC)C=CCN6CC[C@]43[C@@H]65)C2)C1 [VINBLASTINE] | 
2 | 6 nM |  | 3 nM | 5 nM |  |  |  | COc1cc(OC)cc(C2C(C#N)=C(N)Oc3c2ccc2c3ccn2C)c1 (stereo not given) | 
3 | 7 nM |  | 5 nM | 6 nM |  |  |  | COc1cccc(C2C(C#N)=C(N)Oc3c2ccc2c3ccn2C)c1 (stereo not given) | 
4 | 3 nM | 0.3 nM | 2 nM | 2 nM | 900 nM | 1.4 nM | 0.2 nM | COc1cc(C2C(C#N)=C(N)Oc3c2ccc2c3ccn2C)cc(Br)c1OC (stereo not given) | Active
5 | 4 nM | 7 nM | 1 nM | 2 nM |  | 4 nM | 1 nM | COc1cc(C2C(C#N)=C(N)Oc3c2ccc2c3CCN2C)cc(Br)c1OC (stereo not given) | 
6 | 15 nM |  | 12 nM | 17 nM |  |  |  | COc1cc(C2C(C#N)=C(N)Oc3c2ccc2c3ccn2C)cc2c1OCO2 (stereo not given) | 
7 | 3 nM | 8 nM | 2 nM | 3 nM |  | 3 nM | 2 nM | Cc1cncc(C2C(C#N)=C(N)Oc3c2ccc2c3ccn2C)c1 (stereo not given) | 
8 | 3 nM |  | 3 nM | 3 nM |  |  |  | COc1cncc(C2C(C#N)=C(N)Oc3c2ccc2c3ccn2C)c1 (stereo not given) | 
9 | 170 nM |  | 130 nM | 150 nM |  |  |  | COc1cc(C2C(C#N)=C(N)Oc3c2ccc2ccn(C)c32)cc(Br)c1OC (stereo not given) | 
10 | 24 nM |  | 11 nM | 36 nM |  |  |  | CC(=O)O[C@H]1C(=O)[C@@]2(C)[C@H]([C@H](OC(=O)c3ccccc3)[C@]3(O)C[C@H](OC(=O)[C@H](O)[C@@H](NC(=O)c4ccccc4)c4ccccc4)C(C)=C1C3(C)C)[C@]1(OC(C)=O)CO[C@@H]1C[C@@H]2O [PACLITAXEL] | 
11 | 3 nM | 2 nM | 2 nM | 3 nM |  | 4 nM | 1 nM | COc1cc(C2C(C#N)=C(N)Oc3c2ccc2c3ccn2CO)cc(Br)c1OC (stereo not given) | 
12 | 5 nM |  | 3 nM | 4 nM |  |  |  | COc1cc(C2C(C#N)=C(N)Oc3c2ccc2c3ncn2C)cc(Br)c1OC (stereo not given) | 
13 | 58 nM |  | 12 nM | 43 nM |  |  |  | CC[C@]1(O)C[C@H]2CN(CCc3c([nH]c4ccccc34)[C@@](C(=O)OC)(c3cc4c(cc3OC)N(C=O)[C@H]3[C@@](O)(C(=O)OC)[C@H](OC(C)=O)[C@]5(CC)C=CCN6CC[C@]43[C@@H]65)C2)C1 [VINCRISTINE] | 
14 | 54 nM |  | 27 nM | 30 nM |  |  |  | COc1cc(C2C(C#N)=C(N)Oc3c2ccc2[nH]c(C)cc32)cc(Br)c1OC (stereo not given) | 
15 | 69 nM |  | 86 nM | 16 nM |  |  |  | COc1cc(C2C(C#N)=C(N)Oc3c2ccc2cc[nH]c32)cc(Br)c1OC (stereo not given) | 
16 | 6 nM |  | 3 nM | 4 nM |  |  |  | COc1cc(C2C(C#N)=C(N)Oc3c2ccc2c3ccn2C)cc(OC)c1OC (stereo not given) | 
17 | 44 nM |  | 25 nM | 39 nM |  |  |  | CCn1ccc2c3c(ccc21)C(c1cc(Br)c(OC)c(OC)c1)C(C#N)=C(N)O3 (stereo not given) | 

Row | Compound | EC50 [1] | GI50 [2] | EC50 [3] | EC50 [4] | IC50 [5] | GI50 [7] | GI50 [8] | Activity [6]
18 | COc1cc2c(c(OC)c1OC)-c1ccc(OC)c(=O)cc1[C@@H](NC(C)=O)CC2 [COLCHICINE] | 15 nM | 7 nM | 4 nM |  |  |  |  | 
19 | COc1cc(C2C(C#N)=C(N)Oc3c2ccc2[nH]ccc32)cc(Br)c1OC (stereo not given) | 14 nM | 8 nM | 15 nM | 5 nM |  | 20 nM | 14 nM | 
